Test results published in ChEMBL document CHEMBL2380273, “Discovery of potent transient receptor potential vanilloid 1 antagonists: design and synthesis of phenoxyacetamide derivatives” (Bioorg Med Chem Lett, 2013).

What was measured:
[1] = biological target: Transient receptor potential cation channel subfamily V member 1 (Homo sapiens, UniProt Q8NER1); test: Antagonist activity at human TRPV1 transfected in CHOK1 cells assessed as inhibition of capsaicin-induced intracellular calcium level measured for 120 secs by FLIPR analysis; type: cell-based, CHO-K1
Outline: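 CHO-K1 cells stably expressing hTRPV1, grown to 90% confluency, loaded 90 min at rt with Fluo4-AM (2 μM) in HBSS/20 mM HEPES pH 7.4, then washed three times. Test agent added at various concentrations together with 100 nM capsaicin. Peak fluorescence over 120 s averaged in triplicate. IC50 is the concentration giving 50% inhibition of the capsaicin control response.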

Rattus norvegicus [2] = test: Reduction of cyclophosphamide-induced voiding frequency in iv dosed Sprague-Dawley rat cystitis and pollakiuria model measured for 20 mins; type: functional, organism-based
Outline: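 Female Sprague–Dawley rats given cyclophosphamide 150 mg/kg ip. Bladder catheter implanted 4 h later, with saline infused at 3.6 mL/h for continuous cystometry. Once voiding frequency was stable, dosed iv with test agent or vehicle (20% cremophor EL). Voids counted for 20 min before and after dosing and expressed as % change. n=4, mean ± SEM; Bartlett's then Williams' test versus vehicle.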

Rattus norvegicus [3] = test: Suppression of capsaicin-induced bladder contraction in iv dosed Sprague-Dawley rat overactive bladder model; type: functional, organism-based
Outline: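 Female Sprague–Dawley rats anesthetized with urethane (1.0 g/kg ip) and bladder catheterized via the urethra, with saline infused at 3.0 mL/h for 5 min for basal pressure. Capsaicin 30 μg/kg iv given every 10 min. After stable contractions, test agent or vehicle (20% cremophor EL) given iv, followed by capsaicin again. Reported as % change in contraction. n=4, mean ± SEM; Bartlett's then Williams' test versus vehicle.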

Chain of Transient receptor potential cation channel subfamily V member 1 (Q8NER1 whole entry): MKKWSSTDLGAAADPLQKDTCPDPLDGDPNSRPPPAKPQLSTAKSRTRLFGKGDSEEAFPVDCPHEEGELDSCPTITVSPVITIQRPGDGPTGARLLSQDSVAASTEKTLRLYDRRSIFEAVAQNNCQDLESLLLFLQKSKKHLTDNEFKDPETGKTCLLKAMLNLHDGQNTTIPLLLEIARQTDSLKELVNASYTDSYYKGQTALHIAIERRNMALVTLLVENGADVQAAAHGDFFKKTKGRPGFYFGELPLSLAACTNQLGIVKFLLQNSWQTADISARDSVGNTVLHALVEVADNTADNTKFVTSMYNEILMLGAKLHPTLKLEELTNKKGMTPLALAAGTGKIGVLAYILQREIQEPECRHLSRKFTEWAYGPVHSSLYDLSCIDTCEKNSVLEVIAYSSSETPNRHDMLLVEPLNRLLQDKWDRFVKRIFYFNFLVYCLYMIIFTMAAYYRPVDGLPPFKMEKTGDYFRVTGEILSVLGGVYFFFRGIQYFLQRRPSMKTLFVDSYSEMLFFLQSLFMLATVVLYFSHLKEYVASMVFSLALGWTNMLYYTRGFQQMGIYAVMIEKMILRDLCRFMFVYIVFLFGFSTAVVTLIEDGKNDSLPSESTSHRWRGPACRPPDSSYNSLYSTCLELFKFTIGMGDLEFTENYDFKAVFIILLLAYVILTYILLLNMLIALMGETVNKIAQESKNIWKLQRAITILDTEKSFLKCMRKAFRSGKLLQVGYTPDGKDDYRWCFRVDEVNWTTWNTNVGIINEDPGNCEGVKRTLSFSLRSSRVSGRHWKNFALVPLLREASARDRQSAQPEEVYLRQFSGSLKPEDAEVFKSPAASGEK

IC50 [1] [nM]	Structure (SMILES)	Activity (Rattus norvegicus [2])	Activity (Rattus norvegicus [3])
110	CC(C)c1ccc(OCC(=O)Nc2ccc(N(C)CCO)nc2)cc1		
583	CCN(C)c1ccc(NC(=O)COc2ccc(C(C)(C)C)cc2)cn1		
86	CN(CCO)c1ccc(NC(=O)COc2ccc(C(C)(C)C)cc2Br)cn1		
> 10000	CN(CCO)c1ccc(NC(=O)COc2ccc(C(F)(F)F)cc2)cn1		
130	Cc1cc(NC(=O)COc2ccc(C(C)(C)C)cc2)cnc1N(C)CCO		
2620	CN(CCO)c1ccc(NC(=O)COc2cccc(C(C)(C)C)c2)cn1		
44	CN(CCO)c1ncc(NC(=O)COc2ccc(C(C)(C)C)cc2)cc1Cl		
59	CN(C)c1ccc(NC(=O)COc2ccc(C(C)(C)C)cc2)cn1		
33	CN(CCO)c1ccc(NC(=O)COc2ccc(C(C)(C)C)cc2)cn1	Dose-dependent effect	Dose-dependent effect

More lines, now with the values behind:

Structure (SMILES)	IC50 [1] [nM]	Activity (Rattus norvegicus [2])	Activity (Rattus norvegicus [3])
CN(CCO)c1ccc(NC(=O)COc2ccc(C34CC5CC(CC(C5)C3)C4)cc2)cn1	> 10000		
O=C(Nc1ccccc1Br)N[C@H]1CCN(c2ccc(C(F)(F)F)cn2)C1	120		
CN(CCO)c1ccc(NC(=O)COc2ccc(C(C)(C)C)cc2N2CCCCC2)cn1	941		
CN(CCO)c1ccc(NC(=O)COc2ccccc2C(C)(C)C)cn1	796		
CN(CCO)c1ccc(NC(=O)COc2ccc(C(C)(C)C)cc2C(C)(C)C)cn1	107		
CN(CCO)c1ccc(NC(=O)COc2ccccc2)cn1	> 10000		
CC(C)(C)c1ccc(OCC(=O)Nc2ccc(N3CCCC3)nc2)cc1	411		
CC(C)(C)c1ccc(OCC(=O)Nc2ccc(N3CCC(O)C3)nc2)cc1 (centres undefined)	516		
